Records with an inconclusive call do not appear.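 Rule for the calls, unless noted: active = inhibition over a set limit, the all-compound mean plus 3 SD, in both replicate runs; inconclusive = over that limit in just one replicate run; inactive = at or under that limit in both runs.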
How the values were obtained:
[1] = OD615 S. cerevisiae growth inhibition, permissive medium, pilot counter-assay, permissive growth control for S. cerevisiae lifespan shortening project (AID 705;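 active = growth inhibition above 25% in both replicates, a cutoff set 3 SD above the mean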); details: OD615, 24 h, at 10 µM, stronger effect = higher value
Method in brief: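 System: S. cerevisiae with engineered DeaD lifespan system / Measured by: absorbance (optical density) at 615 nm / Read-out: reduction in yeast growth (OD615) / Times: 4 h cell pre-growth, 24 h exposure at 30 °C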

[2] = Restrictive medium S. cerevisiae growth inhibition, OD615, pilot screen of yeast lifespan reduction project, restrictive growth control (AID 706;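 active = growth inhibition above a set limit, 3 SD over mean compound inhibition, in both replicates, cut at about 43% in these data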;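 note: modified DeaD lifespan yeast strain shifted to restrictive glucose medium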); details: OD615, 48 h, at 10 µM, stronger effect = higher value
Method in brief: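 System: Engineered S. cerevisiae DeaD strain | Buffer or medium: Glucose-based CSMM-D restrictive medium | Schedule: 4 h pre-incubation, 48 h exposure at 30 °C | Technique: Optical density at 615 nm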

[3] = viability gain of MRP-1-high H69AR cells under doxorubicin, pilot screen, MRP-1 activator project, CellTiter-Glo, duplicate (AID 807;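 active = viability increase at or above a cutoff of the median across tested compounds plus 3 SD, cut at about 8.5% in these data, passing the limit was not always enough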;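 note: compound pretreatment 18-22 h then 72 h combined with doxorubicin; 0% = doxorubicin alone and 100% = vehicle without doxorubicin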); details: H69AR viability with doxorubicin, CellTiter-Glo luminescence; at 10 µM; stronger effect = higher value
[4] = growth suppression of beta-catenin knockout HCT116, pilot screen, human colon tumor cells (AID 823;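 active = cell viability at or below a set limit in both duplicate runs, the limit being the all-compound median minus 4 SD, cut at about 23% in these data, passing the limit was not always enough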;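 note: 0% = wells killed by 20 µM Hyamine and 100% = untreated DMSO cell wells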); details: CellTiter-Glo, 60 h, at 10 µM, stronger effect = lower value
[5] = growth suppression of PTEN-deleted HCT116, pilot screen, cell-based, HCT116 clonal line, CellTiter-Glo (AID 824;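 active = viability at or below 27.92% in each of two runs, the all-compound median minus 4 SD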;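 note: 0% = 20 µM Hyamine control and 100% = vehicle cell control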); details: 60 h, at 10 µM, stronger effect = lower value
[6] = inhibitors of the yeast RAM network, pilot screen, dse1pr::URA3 reporter, 5-FOA selection (AID 869);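 note: 0% = DMSO wells with no growth and 100% = 10 µM 1-NA-PP1 with full growth; RAM network block rescues cells from 5-FOA so hits raise OD615 growth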; details: S. cerevisiae dse1pr::URA3 5-FOA growth, OD615, 2 d; at 10 µM; stronger effect = higher value; strain carries analog-sensitive mutant Cbk1 kinase
[7] = RAM signaling pathway blockade in yeast – S. cerevisiae, Pdr1DBD-CYC8 efflux-inhibited sensitized strain, primary screen (AID 1298;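 active = RAM network inhibition above 8.4% in each of two replicates, 3 SD over the compound average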;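 note: 0% = DMSO untreated cells without growth and 100% = 10 µM 1-NA-PP1 full growth; higher means more yeast growth rescued from 5-FOA killing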); details: S. cerevisiae cbk1-as DSE1-URA3 strain, 5-FOA growth OD615, 2 d; at 50 µM; stronger effect = higher value

CN1C(=O)c2cccc(NC(=O)Cc3ccccc3)c2C1=O
inactive: growth inhibition [1] 1.68% | growth inhibition [2] 15.6% | viability increase [3] -1.47% | viability [4] 111% | viability [5] 91.1% | inhibition [6] 0.625% | RAM network inhibition [7] -0.88%

CC(C)C(=O)Nc1nnc(-c2ccccc2)o1
inactive: growth inhibition [1] -5.24% | growth inhibition [2] -0.51% | viability increase [3] -2.2% | viability [4] 102% | viability [5] 101% | inhibition [6] 0.64% | RAM network inhibition [7] -0.68%

COc1cc(NC(=O)Cn2ncc3c2-c2ccccc2OC3)cc(OC)c1OC
inactive: growth inhibition [1] -6.13% | growth inhibition [2] 6.98% | viability increase [3] -3.04% | viability [4] 86.6% | viability [5] 83.5% | inhibition [6] 2.05% | RAM network inhibition [7] 2.19%

Cc1cccc(NC(=O)CN2C(=O)COc3ccc(Cl)cc32)c1C
inactive: growth inhibition [1] -3.47% | growth inhibition [2] -2.44% | viability increase [3] -0.9% | viability [4] 87.5% | viability [5] 85.8% | inhibition [6] 2.24% | RAM network inhibition [7] 4.67%

O=C(Nc1ccc2nc3n(c(=O)c2c1)CCCCC3)c1ccccn1
inactive: growth inhibition [1] -2.29% | growth inhibition [2] 2.34% | viability increase [3] 1.28% | viability [4] 102% | viability [5] 107% | inhibition [6] 0.8% | RAM network inhibition [7] -2.05%

CCOC(=O)C1CCCN(C(=O)c2ccco2)C1 (stereo not drawn)
inactive: growth inhibition [1] -11.6% | growth inhibition [2] -12.6% | viability increase [3] -3.01% | viability [4] 93.7% | viability [5] 102% | inhibition [6] 2.3% | RAM network inhibition [7] 0.62%

O=C(Cc1cccs1)NCCn1ccc2ccccc21
inactive: growth inhibition [1] -14.2% | growth inhibition [2] -11.5% | viability increase [3] -1.16% | viability [4] 90.3% | viability [5] 87.1% | inhibition [6] 0.32% | RAM network inhibition [7] 9.88%

Cc1ccc(NC(=O)C2CCN(S(=O)(=O)c3cccc4cccnc34)CC2)nc1
inactive: growth inhibition [1] 2.12% | growth inhibition [2] -7.59% | viability increase [3] -2.71% | viability [4] 88.1% | viability [5] 87.2% | inhibition [6] -0.475% | RAM network inhibition [7] 3.26%

Cc1ccc(-c2nc3ncccc3o2)cc1NC(=O)Cc1ccc(Cl)cc1
inactive: growth inhibition [1] -17.4% | growth inhibition [2] -10.8% | viability increase [3] -4.9% | viability [4] 81.8% | viability [5] 82.9% | inhibition [6] 2.07% | RAM network inhibition [7] 1.75%

CCOC(=O)c1ccn(-c2nc(-c3ccco3)cc(C(F)(F)F)n2)n1
inactive: growth inhibition [1] -8.11% | growth inhibition [2] 6.16% | viability increase [3] 1.27% | viability [4] 106% | viability [5] 97.8% | inhibition [6] -0.505% | RAM network inhibition [7] 4.89%

O=C(NC(Nc1ncccn1)C(=O)c1ccccc1)c1ccccc1 (stereo not drawn)
inactive: growth inhibition [1] 5.63% | growth inhibition [2] -0.54% | viability increase [3] -0.49% | viability [4] 96.6% | viability [5] 98.5% | inhibition [6] -0.25% | RAM network inhibition [7] 2.01%

CC(C)CC(NS(=O)(=O)c1ccc2c(c1)oc(=O)n2C)C(=O)NC1CCCc2ccccc21 (stereo not drawn)
inactive: growth inhibition [1] 0.005% | growth inhibition [2] -5.15% | viability increase [3] -6.23% | viability [4] 76.8% | viability [5] 71.8% | inhibition [6] 1.38% | RAM network inhibition [7] 6.99%

CC(C)COC(=O)C1C2C=CC3(CN(C4CCCC4)C(=O)C13)O2 (stereo not drawn)
inactive: growth inhibition [1] -14.1% | growth inhibition [2] -0.515% | viability increase [3] -1.25% | viability [4] 107% | viability [5] 92.8% | inhibition [6] 2.07% | RAM network inhibition [7] 2.04%

CCN(Cc1ccccc1)C(=O)Cn1cc2c(n1)CCCC2
inactive: growth inhibition [1] -5.23% | growth inhibition [2] -2.12% | viability increase [3] 1.91% | viability [4] 94% | viability [5] 92.5% | inhibition [6] 2.06% | RAM network inhibition [7] -1.27%

COc1ccc(N(CC(=O)NCc2cccnc2)S(=O)(=O)c2c(C)nn(C)c2C)cc1
inactive: growth inhibition [1] -19.9% | growth inhibition [2] -19.4% | viability increase [3] -1.49% | viability [4] 98.5% | viability [5] 95.2% | inhibition [6] 1.57% | RAM network inhibition [7] 7.6%

O=C(CC1c2ccccc2Oc2ccccc21)N1CCN(c2ccccn2)CC1
inactive: growth inhibition [1] -16.3% | growth inhibition [2] -10.3% | viability increase [3] -3.24% | viability [4] 71.6% | viability [5] 70.5% | inhibition [6] 1.08% | RAM network inhibition [7] 4.78%

Cn1c(SCC(=O)Nc2ccccc2F)nnc1-c1cccnc1
inactive: growth inhibition [1] -5.35% | growth inhibition [2] -5.78% | viability increase [3] -0.11% | viability [4] 100% | viability [5] 92.8% | inhibition [6] 1.01% | RAM network inhibition [7] -1.31%

CCCOC(=O)C1C2C=CC3(CN(c4ccc(Cl)c(F)c4)C(=O)C13)O2 (stereo not drawn)
inactive: growth inhibition [1] 4.25% | growth inhibition [2] 0.67% | viability increase [3] -2.67% | viability [4] 93.4% | viability [5] 86.5% | inhibition [6] -0.06% | RAM network inhibition [7] 1.54%

COCCNC(=O)CN(c1ccccc1OC)S(C)(=O)=O
inactive: growth inhibition [1] -6.76% | growth inhibition [2] 1.17% | viability increase [3] 0.7% | viability [4] 101% | viability [5] 101% | inhibition [6] 2.75% | RAM network inhibition [7] 0.67%

COC(=O)CSC1=C(C#N)C(c2cccc(OC)c2)CC(=O)N1 (stereo not drawn)
inactive: growth inhibition [1] -12.2% | growth inhibition [2] -5.83% | viability increase [3] -3.93% | viability [4] 89.1% | viability [5] 90.3% | inhibition [6] 0.41% | RAM network inhibition [7] -1.62%

Nc1c(C(=O)CCC(=O)O)oc2ccc(Cl)cc12
inactive: growth inhibition [1] 5.78% | growth inhibition [2] -0.24% | viability increase [3] -2.01% | viability [4] 100% | viability [5] 99.4% | inhibition [6] 0.635% | RAM network inhibition [7] 5.46%

O=c1c(/C=N/O)c(Nc2ccccc2)nc2ccccn12
inactive: growth inhibition [1] -10.8% | growth inhibition [2] 10.2% | viability increase [3] -6.27% | viability [4] 93.8% | viability [5] 76.5% | inhibition [6] 0.56% | RAM network inhibition [7] 4.18%

Cc1ccccc1NCN1C(=O)C2C3C=CC(C3)C2C1=O (stereo not drawn)
inactive: growth inhibition [1] -11.2% | growth inhibition [2] -18.2% | viability increase [3] -2.43% | viability [4] 86% | viability [5] 96.2% | inhibition [6] 3.66% | RAM network inhibition [7] 0.48%

CCOC(=O)c1cnc2c(C)cccc2c1NCc1ccco1
inactive: growth inhibition [1] -10.5% | growth inhibition [2] -9.38% | viability increase [3] -4.61% | viability [4] 82.5% | viability [5] 79% | inhibition [6] 1.28% | RAM network inhibition [7] -0.77%
